Like-named read-outs stand apart in the source and are kept apart here.
Tests used:
[1] = Toxicokinetic / pharmacokinetic study of insulin injection in Beagle dogs; type: in vivo, Beagle dogs (Canis lupus familiaris); settings: subcutaneous, across all doses (0.5, 1, 1.5 IU/kg vs Lantus 1.5 IU/kg), Fig. 5
animals = experiment: In vivo immunogenicity studies in animals; settings: no details given
[2] = biological target: insulin-like growth factor 1 receptor (IGF-1R) (Homo sapiens, UniProt P08069); experiment: IGF-1R binding assay; settings: H19-7/IGF-1R cell line, [125I]-labeled IGF competition; Fig. 6E
[3] = biological target: T1, insulin receptor isoform B (IR-B) (Homo sapiens, UniProt P06213); experiment: Insulin receptor phosphorylation assay; type: cell-based; settings: CHO cells expressing insulin receptor; phospho-specific ELISA; Fig. 6B
Procedure, shortened: (§1)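 CHO cells expressing IR isoforms A and B were cultured in DMEM with 10% FBS and 1% penicillin-streptomycin, then serum-starved. Cells were exposed to insulin at 0.1, 1 or 10 nM for 5, 15 or 30 min. Lysates were applied to anti-phosphotyrosine-coated wells and detected with an HRP-conjugated secondary antibody. Receptor phosphorylation was quantified from absorbance.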

[4] = biological target: T2, insulin receptor isoform A (IR-A) (Homo sapiens, UniProt P06213); experiment: Insulin receptor phosphorylation assay; type: cell-based; settings: CHO cells expressing insulin receptor; phospho-specific ELISA; Fig. 6A
Procedure, shortened: as §1

type 1 diabetic rats = type: in vivo, NOD rats
Procedure, shortened: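 […]. […] Single dose: overnight fast, then tail-vein glucose by glucometer at 1, 2, 4 and 6 h. Multiple dose: daily injections, glucose at 2, 4 and 6 h post-injection. Triplicate measurements, means reported.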

[5] = biological target: T2, insulin receptor isoform A (IR-A); experiment: Insulin receptor binding assay; settings: CHO cell lysates, [125I]-labeled insulin competition; Fig. 6C
Procedure, shortened: (§2)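 CHO cells expressing insulin receptor isoforms A and B were grown in DMEM with 10% FBS and 1% penicillin-streptomycin, then serum-starved. Cell lysates were incubated with [125I]-insulin with or without excess unlabeled competitor. Bound and free tracer were separated by gel filtration and radioactivity was counted per fraction. IC50 values came from competitive binding curves.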

[6] = biological target: T1, insulin receptor isoform B (IR-B); experiment: Insulin receptor binding assay; settings: CHO cell lysates, [125I]-labeled insulin competition; Fig. 6D
Procedure, shortened: as §2

[7] = biological target: insulin lisargine (human); experiment: crystal structure
[8] = biological target: insulin lisargine (human); experiment: crystal structure; remark: listed apart in the source

T1 sequence (P06213 28-758 limits assumed): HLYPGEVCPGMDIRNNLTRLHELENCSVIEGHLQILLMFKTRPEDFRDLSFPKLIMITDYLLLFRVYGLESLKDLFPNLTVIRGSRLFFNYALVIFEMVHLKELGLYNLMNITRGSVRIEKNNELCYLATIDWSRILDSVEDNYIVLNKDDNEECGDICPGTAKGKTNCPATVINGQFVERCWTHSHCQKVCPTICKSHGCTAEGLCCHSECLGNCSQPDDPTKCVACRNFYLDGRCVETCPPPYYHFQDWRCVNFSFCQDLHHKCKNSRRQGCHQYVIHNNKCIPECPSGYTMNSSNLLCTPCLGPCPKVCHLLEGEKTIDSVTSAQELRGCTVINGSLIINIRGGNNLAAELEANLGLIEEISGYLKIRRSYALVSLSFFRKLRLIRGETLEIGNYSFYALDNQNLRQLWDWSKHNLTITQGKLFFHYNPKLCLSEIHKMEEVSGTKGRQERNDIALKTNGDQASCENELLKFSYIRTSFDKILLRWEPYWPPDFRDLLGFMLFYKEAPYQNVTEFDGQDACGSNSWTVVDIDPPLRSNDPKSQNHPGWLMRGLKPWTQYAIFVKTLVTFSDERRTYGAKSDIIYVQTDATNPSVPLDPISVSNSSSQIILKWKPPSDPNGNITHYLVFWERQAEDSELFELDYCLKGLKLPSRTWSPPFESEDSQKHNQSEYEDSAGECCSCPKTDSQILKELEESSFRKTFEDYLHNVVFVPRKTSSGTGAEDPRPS
T1 sequence (P06213 763-1382 limits assumed): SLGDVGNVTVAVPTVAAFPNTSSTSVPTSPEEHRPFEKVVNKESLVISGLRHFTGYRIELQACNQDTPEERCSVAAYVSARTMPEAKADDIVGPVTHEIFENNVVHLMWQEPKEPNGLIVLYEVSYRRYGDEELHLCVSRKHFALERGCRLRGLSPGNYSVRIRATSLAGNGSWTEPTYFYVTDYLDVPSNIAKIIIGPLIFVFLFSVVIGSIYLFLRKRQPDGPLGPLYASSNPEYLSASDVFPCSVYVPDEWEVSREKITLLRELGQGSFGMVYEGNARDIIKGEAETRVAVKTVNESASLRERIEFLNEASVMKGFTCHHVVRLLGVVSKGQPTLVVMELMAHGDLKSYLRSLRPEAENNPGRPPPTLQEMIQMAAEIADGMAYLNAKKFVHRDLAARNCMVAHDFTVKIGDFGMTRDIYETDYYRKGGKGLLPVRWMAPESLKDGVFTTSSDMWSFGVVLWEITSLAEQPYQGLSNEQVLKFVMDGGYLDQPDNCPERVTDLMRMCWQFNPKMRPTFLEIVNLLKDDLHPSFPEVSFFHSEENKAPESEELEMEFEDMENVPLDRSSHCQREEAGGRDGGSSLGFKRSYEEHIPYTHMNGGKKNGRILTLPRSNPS
T2 sequence (P06213 28-1370 isoform P06213-2 limits assumed): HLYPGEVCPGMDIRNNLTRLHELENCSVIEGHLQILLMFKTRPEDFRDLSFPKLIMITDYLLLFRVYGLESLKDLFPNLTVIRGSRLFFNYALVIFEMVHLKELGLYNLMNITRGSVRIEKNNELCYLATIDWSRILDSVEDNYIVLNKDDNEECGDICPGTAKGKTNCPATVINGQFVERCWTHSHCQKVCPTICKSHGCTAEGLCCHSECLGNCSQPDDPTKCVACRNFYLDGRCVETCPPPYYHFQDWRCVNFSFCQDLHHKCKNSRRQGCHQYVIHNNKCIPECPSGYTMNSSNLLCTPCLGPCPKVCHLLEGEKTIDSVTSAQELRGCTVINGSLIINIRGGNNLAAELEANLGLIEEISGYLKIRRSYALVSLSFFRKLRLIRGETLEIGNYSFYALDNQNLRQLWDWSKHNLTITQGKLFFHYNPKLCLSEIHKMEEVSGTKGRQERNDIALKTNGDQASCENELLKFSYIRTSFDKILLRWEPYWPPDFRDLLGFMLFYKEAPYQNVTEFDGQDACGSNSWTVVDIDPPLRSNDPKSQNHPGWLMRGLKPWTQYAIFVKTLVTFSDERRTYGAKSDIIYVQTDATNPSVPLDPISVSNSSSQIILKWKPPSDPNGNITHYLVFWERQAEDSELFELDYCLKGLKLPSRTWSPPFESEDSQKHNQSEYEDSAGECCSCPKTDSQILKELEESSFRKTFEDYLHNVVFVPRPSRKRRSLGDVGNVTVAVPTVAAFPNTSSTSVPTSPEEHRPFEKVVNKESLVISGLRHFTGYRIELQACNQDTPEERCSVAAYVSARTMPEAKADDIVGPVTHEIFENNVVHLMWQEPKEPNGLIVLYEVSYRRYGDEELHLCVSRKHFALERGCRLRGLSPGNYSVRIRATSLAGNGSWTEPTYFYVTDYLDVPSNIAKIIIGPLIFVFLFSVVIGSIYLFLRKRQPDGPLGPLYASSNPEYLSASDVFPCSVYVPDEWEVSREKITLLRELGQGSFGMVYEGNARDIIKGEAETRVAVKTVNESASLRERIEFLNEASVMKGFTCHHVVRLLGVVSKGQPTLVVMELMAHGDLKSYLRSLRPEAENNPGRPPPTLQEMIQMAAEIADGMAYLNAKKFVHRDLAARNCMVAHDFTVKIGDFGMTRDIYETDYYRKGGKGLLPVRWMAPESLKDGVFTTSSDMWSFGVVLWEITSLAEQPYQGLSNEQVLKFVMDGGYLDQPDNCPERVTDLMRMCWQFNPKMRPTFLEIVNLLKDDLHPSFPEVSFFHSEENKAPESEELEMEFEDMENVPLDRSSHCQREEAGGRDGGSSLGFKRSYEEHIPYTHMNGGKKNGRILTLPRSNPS
T2 sequence (P06213 763-1382 limits assumed): as the sequence (P06213 763-1382 limits assumed) above
Chain of insulin-like growth factor 1 receptor (IGF-1R) (P08069 31-736 limits assumed): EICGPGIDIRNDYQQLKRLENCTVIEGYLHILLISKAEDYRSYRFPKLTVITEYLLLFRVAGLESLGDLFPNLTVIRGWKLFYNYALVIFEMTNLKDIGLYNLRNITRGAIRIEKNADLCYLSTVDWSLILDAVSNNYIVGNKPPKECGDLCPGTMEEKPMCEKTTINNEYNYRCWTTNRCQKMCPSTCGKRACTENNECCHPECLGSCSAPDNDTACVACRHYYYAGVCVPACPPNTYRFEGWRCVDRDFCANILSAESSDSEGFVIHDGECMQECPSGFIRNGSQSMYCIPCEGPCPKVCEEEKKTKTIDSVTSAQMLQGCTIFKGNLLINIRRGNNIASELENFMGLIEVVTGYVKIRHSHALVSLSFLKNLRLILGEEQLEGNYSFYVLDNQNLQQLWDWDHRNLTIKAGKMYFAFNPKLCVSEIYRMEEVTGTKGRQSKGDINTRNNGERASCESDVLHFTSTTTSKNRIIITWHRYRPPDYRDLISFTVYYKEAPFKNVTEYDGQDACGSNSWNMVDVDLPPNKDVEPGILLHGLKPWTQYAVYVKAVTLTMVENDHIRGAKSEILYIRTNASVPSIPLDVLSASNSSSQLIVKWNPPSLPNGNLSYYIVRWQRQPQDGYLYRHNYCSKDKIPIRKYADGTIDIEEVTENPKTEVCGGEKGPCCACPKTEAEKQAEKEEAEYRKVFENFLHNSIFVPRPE
Chain of insulin-like growth factor 1 receptor (IGF-1R) (P08069 741-1367 limits assumed): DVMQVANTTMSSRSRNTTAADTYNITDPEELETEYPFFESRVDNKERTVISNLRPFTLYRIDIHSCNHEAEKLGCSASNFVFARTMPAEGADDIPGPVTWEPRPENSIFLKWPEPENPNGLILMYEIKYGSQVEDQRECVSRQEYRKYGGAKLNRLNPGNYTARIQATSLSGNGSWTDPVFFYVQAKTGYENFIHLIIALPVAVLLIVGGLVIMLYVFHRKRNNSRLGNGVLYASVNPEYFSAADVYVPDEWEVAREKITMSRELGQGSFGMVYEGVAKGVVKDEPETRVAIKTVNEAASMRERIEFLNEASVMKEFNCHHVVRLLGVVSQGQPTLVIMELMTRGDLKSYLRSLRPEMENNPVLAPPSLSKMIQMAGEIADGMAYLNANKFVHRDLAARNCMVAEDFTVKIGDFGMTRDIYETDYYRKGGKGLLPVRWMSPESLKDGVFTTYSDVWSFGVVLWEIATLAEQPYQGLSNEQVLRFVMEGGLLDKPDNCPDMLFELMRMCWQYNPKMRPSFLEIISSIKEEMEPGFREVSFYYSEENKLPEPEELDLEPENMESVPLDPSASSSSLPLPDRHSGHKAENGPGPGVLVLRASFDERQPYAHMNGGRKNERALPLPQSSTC

Substance | plasma insulin concentrations compared with Lantus (insulin glargine) [1] | immunogenicity in animals (animals) | IGF-1R binding affinity / IC50 compared with Lantus (insulin glargine) [2] | IR-B phosphorylation levels compared with Lantus [3] | IR-A phosphorylation levels compared with Lantus [4] | glucose-lowering effect compared with glargine (type 1 diabetic rats; 5 IU/kg (abstract)) | blood glucose levels compared with solvent control, multiple-dose (type 1 diabetic rats; daily administration, at 2, 4 and 6 h post-administration, Fig. 4B) | glucose-lowering effects compared with Aspart Insulin (type 1 diabetic rats; equivalent dose of 5 IU/kg, single-dose and multiple-dose studies) | time of most pronounced glucose-lowering effect, multiple-dose (type 1 diabetic rats; multiple-dose, 5 IU/kg group, Fig. 4B) | time of peak glucose-lowering effect, multiple-dose (type 1 diabetic rats; multiple-dose, 10 IU/kg, Fig. 4B) | blood glucose levels compared with solvent control, single-dose (type 1 diabetic rats; single dose (2.5, 5, 10 IU/kg), at 1, 2, 4 and 6 h post-administration, Fig. 4A) | time point of most pronounced glucose-lowering effect, single-dose (type 1 diabetic rats; single dose, Fig. 4A) | binding affinity to IR-A compared with Lantus [5] | binding affinity to IR-B compared with Lantus [6] | stoichiometry N [7] | stoichiometry N [8]
insulin lisargine | no significant differences | favorable safety profile | no significant differences in binding affinity or IC50 values | no significant differences | no significant differences | significantly outperformed glargine | significant reductions | comparable to the clinical drug Aspart Insulin | 4 h | 6 h | statistically significant reductions | 4 h | comparable binding affinities | comparable binding affinities | – | –
insulin lisargine (ligand) | – | – | – | – | – | – | – | – | – | – | – | – | – | – | 6 | 2

Reference: PMC12464261 (Scientific Reports, 2025)
